Assay [1] deals with Pseudomonas aeruginosa. The experiment in a line: Antibacterial activity against Pseudomonas aeruginosa assessed as LPS neutralisation by LAL assay. In kind it is functional, organism-based. The essentials:
(§1)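 LPS was used at 0.04 units: 0.01 ng for E. coli 055:B5, 0.01 ng for E. coli 0111:B4, 0.003 ng for K. pneumoniae, 0.01 ng for P. aeruginosa, 0.03 ng for S. typhimurium and 0.03 ng for S. marcescens. IC50 came from sigmoidal fits of dose-response curves.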

Assay [2] has as its system Mus musculus. The assay is described as follows: Survival of Escherichia coli 055:B5 LPS-challenged C57/BL6 mouse at 50 mg/kg, ip after 120 hrs relative to control. As to conditions: route intraperitoneal. The format is functional. The essentials:
(§2)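 Male C57/BL6 mice (n = 4–8/group) received a lethal LPS dose: 500 µg for E. coli 0111:B4, 600 µg for E. coli 055:B5 and 600 µg for Salmonella. LPS was premixed with compound in 2% DMSO v/v for 30 min, then injected i.p. Controls got DMSO alone or compound alone. Survival was followed for up to 120 h, and mean survival time was compared by Student's t-test.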

For assay [3], the system named is Escherichia coli. The assay is described as follows: Antibacterial activity against Escherichia coli 0111:B4 assessed as LPS neutralisation by LAL assay. The format is functional, organism-based. The essentials:
as §1

Assay [4] has as its system Mus musculus. The experiment in a line: Survival of Escherichia coli 0111:B4 LPS-challenged C57/BL6 mouse at 50 mg/kg, ip after 120 hrs relative to control. In kind it is functional. The following applies: route intraperitoneal. Put shortly: as §2
For assay [5], the system named is Escherichia coli. The experiment in a line: Antibacterial activity against Escherichia coli 055:B5 assessed as LPS neutralisation by LAL assay. The format is functional, organism-based. The essentials: as §1
The subject of assay [6] is Mus musculus. The experiment in a line: Survival of Salmonella LPS-challenged C57/BL6 mouse at 50 mg/kg, ip after 120 hrs relative to control. The format is functional. The following applies: route intraperitoneal. The essentials: as §2
The subject of assay [7] is Klebsiella pneumoniae. The assay is described as follows: Antibacterial activity against Klebsiella pneumoniae assessed as LPS neutralisation by LAL assay. In kind it is functional, organism-based. Put shortly: as §1
Assay [8] deals with Mus musculus. The experiment in a line: Survival of Escherichia coli 055:B5 LPS-challenged C57/BL6 mouse at 5 mg/kg, ip after 120 hrs relative 10 control. The format is functional, organism-based. On the set-up: dose 5 mg/kg. The essentials:
as §2

The subject of assay [9] is Salmonella typhimurium. The assay is described as follows: Antibacterial activity against Salmonella Typhimurium assessed as LPS neutralisation by LAL assay. The following applies: Salmonella enterica. The format is functional, organism-based, Salmonella enterica subsp. enterica serovar Typhimurium. The essentials:
as §1

Assay [10] concerns Escherichia coli. The assay is described as follows: Antibacterial activity against Escherichia coli 0111:B4 assessed as LPS neutralisation at 5 uM by LAL assay. The format is functional, organism-based.
The test system of assay [11] is Salmonella typhimurium. The assay is described as follows: Antibacterial activity against Salmonella Typhimurium assessed as LPS neutralisation by LAL assay at 5 uM. In kind it is functional, organism-based. The following applies: Salmonella enterica subsp. enterica serovar Typhimurium.
Assay [12] concerns Klebsiella pneumoniae. The assay is described as follows: Antibacterial activity against Klebsiella pneumoniae assessed as LPS neutralisation by LAL assay at 5 uM. The format is functional, organism-based.
Assay [13] has as its system Pseudomonas aeruginosa. The assay is described as follows: Antibacterial activity against Pseudomonas aeruginosa assessed as LPS neutralisation at 5 uM by LAL assay. The format is functional, organism-based.
Assay [14] concerns Escherichia coli. The assay is described as follows: Antibacterial activity against Escherichia coli 055:B5 assessed as LPS neutralisation at 5 uM by LAL assay. In kind it is functional, organism-based.

Broadly, the IC50 is the concentration at which inhibition is half-maximal.

Calls of active or inactive are those of the source. The calls are words filed in the database; no cut-off is given here.

On to `CC(C)(C)c1cc2c(OCCCCNC(=N)N)c(c1)Cc1cc(C(C)(C)C)cc(c1OCCCCNC(=N)N)Cc1cc(C(C)(C)C)cc(c1OCCCCNC(=N)N)Cc1cc(C(C)(C)C)cc(c1OCCCCNC(=N)N)C2`, for which the IC50 in the assay with Pseudomonas aeruginosa [1] is 1500 nM; with Escherichia coli [3] it was 700 nM; in the assay on Escherichia coli [5], 40 nM; with Klebsiella pneumoniae [7], 1000 nM; with Salmonella typhimurium [9] it was 600 nM. In addition, the survival at 50 mg/kg in the assay on Mus musculus [2] is 40%; in the assay with Mus musculus [4], 100%; in the assay with Mus musculus [6], 60%. In addition, the outcome in the assay with Mus musculus [8] was inactive.

For `CC(C)(C)c1cc2c(OCC(=O)NCCCn3cncn3)c(c1)Cc1cc(C(C)(C)C)cc(c1OCC(=O)NCCCn1cncn1)Cc1cc(C(C)(C)C)cc(c1OCC(=O)NCCCn1cncn1)Cc1cc(C(C)(C)C)cc(c1OCC(=O)NCCCn1cncn1)C2`, the result with Escherichia coli [10], in the assay on Salmonella typhimurium [11], in the assay on Klebsiella pneumoniae [12], with Pseudomonas aeruginosa [13] and with Escherichia coli [14] was inactive.
